Measurements collected from several papers.
Lines come from different studies, so protocols differ. pEC50, pIC50: −log10 of the molar value.

For `Cc1c(C(N)=S)c(N)n(N)c(=O)c1C#N`, the inhibition zone was 18 mm (Saccharomyces cerevisiae; microbial growth, well diffusion; ATCC9763; 500 µg/mL).
The pEC50 of `C=CC(=O)NC1CCN(c2ncc3ncnc(Nc4ccc(Oc5ccc6c(c5)ncn6C)c(C)c4)c3n2)CC1` is reported as 7.84 (NUGC-4; cell growth or viability).
`Nc1ccc(/C=C/C(=O)N2CCc3c(oc4c(-c5ccc(F)cc5)cc(-c5ccc(C(=O)N6CCC(F)(F)CC6)nn5)cc34)C2)cn1` has a pIC50 of less than 4.70 (PANC-1; cell growth or viability, CCK-8; 72 h).
`CCOc1ccc(-c2c(Cc3ccc(OC)cc3)[nH]/c(=N/C(=O)C34CC5CC(CC(C5)C3)C4)n2C)cc1OC` gave a pIC50 of 4.96 (Hepatitis B virus; viral replication, inhibitor; HePAD38).
For `O=C(NO)c1ccc(CNc2nc3cccc(-c4ccc5c(c4)OCO5)n3n2)cc1`, the GI50 was 470 nM (SF-268; cell growth or viability, SRB).
For `CN(C)c1ccc(-c2c(C(N)=O)c(N)n(N)c(=O)c2C#N)cc1`, the inhibition zone was 13 mm (Saccharomyces cerevisiae; microbial growth, well diffusion; ATCC9763; 500 µg/mL).
`O=C(NC(=S)Nc1ccccc1O)c1cccs1` gave a pIC50 of 6.54 (Leishmania tropica; parasite growth, resazurin; promastigote).
The pIC50 of `Nc1ccc(/C=C/C(=O)N2CCc3c(oc4c(-c5ccc(F)cc5)cc(-c5ccc(C(=O)N6C[C@@H]7[C@H](C6)C7(F)F)nn5)cc34)C2)cn1` is reported as less than 4.70 (PANC-1; cell growth or viability, CCK-8; 72 h).
`O=C(NC(=S)Nc1nccs1)c1ccco1` gave a pIC50 of 4.91 (Leishmania tropica; parasite growth, resazurin; promastigote).
`C=CC(=O)Nc1cc(Nc2nccc(-c3cn(C)c4ccccc34)n2)c(OC)cc1N(C)CCN(C)C` has a pIC50 of 5.15 (PANC-1; cell growth or viability, MTS; 72 h).
`CC(=O)Oc1ccc(-c2c(C(N)=O)c(N)n(N)c(=O)c2C#N)cc1` has an inhibition zone of 9 mm (Saccharomyces cerevisiae; microbial growth, well diffusion; ATCC9763; 500 µg/mL).
For `O=C(NC(=S)Nc1ccccn1)c1ccco1`, the pIC50 was 6.03 (Leishmania tropica; parasite growth, resazurin; promastigote).
